Measurements of several laboratories.
Lines come from different studies, so protocols differ.
Transmembrane protease serine 6: Transmembrane protease serine 6 (Homo sapiens, UniProt Q8IU80)
AVPR2: Vasopressin V2 receptor (AVPR2, Homo sapiens, UniProt P30518)
AGTR1: Type-1 angiotensin II receptor (AGTR1, Homo sapiens, UniProt P30556)
MTOR: Serine/threonine-protein kinase mTOR (MTOR, Homo sapiens, UniProt P42345)
NPY1R: Neuropeptide Y receptor type 1 (NPY1R, Homo sapiens, UniProt P25929)

SMILES | target | assay | setting | inhibition
CN1CCN(CCOc2ccc3occc(=O)c3c2)CC1 | Transmembrane protease serine 6 | enzyme activity, inhibitor, fluorescence | 10 µM | 6%
C[C@H](C(=O)N[C@H]1COc2ccccc2[C@@H]1S(C)(=O)=O)c1ccc(F)cc1 | AVPR2 | cell-free assay | 10 µM | 3%
Cn1cc(-c2cccc(N3CCc4c(sc5c4CC(C)(C)C5)C3=O)c2CO)cc(Nc2ccncn2)c1=O | Protein kinase C delta type (PRKCD, Homo sapiens, UniProt Q05655) | enzyme activity, inhibitor | 1 µM | 1%
Clc1ccc2c(C3CCN(CCc4c[nH]c5ccccc45)CC3)c[nH]c2c1 | Neuronal acetylcholine receptor; alpha4/beta2 (Homo sapiens, UniProt P17787+P43681) | ligand displacement, radioligand | 10 µM | 3%
C#Cc1n[nH]c2c(-c3cn([C@@H](C)c4ccccn4)c(=O)[nH]c3=O)cc(F)cc12 | Serine/threonine-protein kinase B-raf (BRAF, Homo sapiens, UniProt P15056) | enzyme activity, inhibitor | 0.1 µM | -0.3%
Cc1ccc2nc(N3C(=O)C(O)=C(C(=O)OC(C)(C)C)C3c3ccc(-c4ccc(Cl)cc4)o3)sc2c1 (centres unmarked) | UDP-N-acetylenolpyruvoylglucosamine reductase (murB, Escherichia coli K-12, UniProt P08373) | enzyme activity, inhibitor | 20 µM | 46%
O=C(Nc1cccnn1)N1CCN([C@@H]2CCOc3cc(C(F)(F)F)ccc32)CC1 | AVPR2 | cell-free assay | 20 µM | -4%
CC(C)C[C@H](NC(=O)[C@H](Cc1ccccc1)NC(=O)c1cnccn1)B(O)O | Neutrophil elastase (ELANE, Homo sapiens, UniProt P08246) | enzyme activity, inhibitor | 33 µM | 36.1%
OC[C@@]12C[C@@H]1[C@@H](n1cnc3c(NC(C4CCCC4)C4CCCC4)nc(Cl)cc31)[C@H](O)[C@@H]2O | Adenosine receptor A3 (ADORA3, Homo sapiens, UniProt P0DMS8) | ligand displacement, radioligand | 10 µM | 35%
CCN(CC)CCCC[C@H](NC(=O)[C@H](CC(C)C)NC(=O)[C@H](C)NC(=O)[C@H](Cc1ccccc1)NC(=O)c1ccc(C(C)(C)C)cc1)C(=O)N[C@@H](CO)C(=O)OC | AGTR1 | ligand displacement, radioligand | 10 µM | -4%
CN(CCN1CCC(OC(=O)Nc2ccccc2-c2ccccc2)CC1)C(=O)c1ccc(CN2CCC(C(N)=O)CC2)cc1 | AGTR1 | ligand displacement, radioligand | 1 µM | 3%
CC(C)CC(CC(=O)NO)N=[N+]=[N-] (centres unmarked) | Endoplasmic reticulum aminopeptidase 2 (ERAP2, Homo sapiens, UniProt Q6P179) | enzyme activity, inhibitor, fluorescence | 300 µM | 21%
C#Cc1n[nH]c2c(-c3cn([C@@H](C)c4ccccc4)c(=O)[nH]c3=O)cc(F)cc12 | MTOR | enzyme activity, inhibitor | 0.1 µM | 6.8%
CC(C)Cn1cnc2c(N)nc3ccccc3c21 | NPY1R | ligand displacement, radioligand | 10 µM | 13%
COCc1c(-c2cc3cc(C)cc(OC)c3s2)c2c(N)ncnn2c1CN1CCNC(=O)C1 | AGTR1 | ligand displacement, radioligand | 10 µM | 9%
CN1CCN(CCCCOc2ccc3occc(=O)c3c2)CC1 | Transmembrane protease serine 6 | enzyme activity, inhibitor, fluorescence | 10 µM | 11%
c1ccc(C(NCCNC(c2ccccc2)c2ccccc2)c2ccccc2)cc1 | AVPR2 | cell-free assay | 10 µM | 29%
Cn1cc(-c2cc(F)cc(N3CCn4c(cc5c4CCCC5)C3=O)c2CO)cc(Nc2ccc(N3CCN(C4COC4)CC3)cn2)c1=O | MTOR | enzyme activity, inhibitor | 0.1 µM | 2%
Cc1ncc(C)n2nc(/C=C/c3nc(N4CCCC4)cc(N4CCOCC4)n3)nc12 | Beta-secretase 1 (BACE1, Homo sapiens, UniProt P56817) | enzyme activity, inhibitor | 10 µM | 4%
COc1ccc(S(=O)(=O)N2CCCCC2)cc1C | NPY1R | ligand displacement, radioligand | 10 µM | < 30%
